# High-throughput results deposited in PubChem by Broad Institute.
# Only a sample is shown.
# PGC1a Ac signal: raises PGC1a acetylation signal in U2OS cells. activation, % at 15.6 µM. 0.21% of 350,000 active. U2OS PGC1a acetylation AlphaScreen, overnight;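 active = every replicate reaching activation of at least 50%, whatever the mean replicate activation; inconclusive = replicates that disagree or another doubt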;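 also: hits raise the AlphaScreen acetylation signal above neutral controls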
#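 Incubation: overnight compound treatment, 37 °C. System: U2OS cells transduced with flag-tagged PGC1a and GCN5 acetyltransferase. Detection: AlphaScreen lysate read. Compound: single-point compound dosing.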
# G6PC hep suppr: PGC-1a acetylation activators affecting G6PC expression in hepatocytes; shares compounds with PGC1a Ac signal; primary mouse hepatocytes, G6PC mRNA qPCR, forskolin; G6PC suppression (normalized activity, % of positive control; higher = more suppression), % at 26 µM; 240 tested, under 10 active; AID 743463;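 active = dose curves showing G6PC suppression whose half-maximal dose is at most twice the top valid dose; inconclusive = flat curves with moderate negative activity, or unreliable fits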;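 also: G6PC expression relative to GAPDH housekeeping gene as delta delta Ct; 0% = median of neutral control wells and 100% = median of positive control wells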
# PCK1 hep suppr: hepatocyte PCK1 expression change via PGC-1a acetylation activation. 230 tested, under 10 active. primary mouse hepatocytes, PCK1 mRNA qPCR, forskolin-stimulated. shares compounds with PGC1a Ac signal. PCK1 expression decrease, unspecified at 26 µM;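 active = compounds lowering PCK1 expression whose fitted half-maximal concentration is at most twice the top tested dose; inconclusive = flat fit with moderate opposite-direction effect, or poor fit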;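 also: values are delta delta Ct of PCK1 relative to GAPDH; higher delta delta Ct means lower PCK1 expression so positive values indicate hits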
# Hep PGC-1a down: PGC-1a acetylation activators affecting PGC-1a expression in hepatocytes; shares compounds with PGC1a Ac signal; primary mouse hepatocytes, PGC-1a mRNA qPCR, forskolin; top dose 26 µM; max activity (PGC-1a expression decrease), %; 240 tested, under 10 active; AID 743467;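 active = compound lowering PGC-1a expression with fitted half-maximal concentration at most twice its top tested dose; inconclusive = flat curve with moderate opposite-direction effect, or poor fit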;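 also: 0% = neutral control wells median and 100% = positive control wells median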
# Starred values were filed as active, the others as inactive; i = inactive; ? = inconclusive; · = not tested or not shown; [ ] = another dose, or the depositor's remark.
SMILES,PGC1a Ac signal,PCK1 hep suppr,Hep PGC-1a down,others
O=C(NCc1csc(-c2cccs2)n1)c1cccc(Cl)c1,-43,37,53,G6PC hep suppr=22
C=C1C(=O)[C@]23C[C@H]1CCC2[C@@]1(C)C(C[C@@H]3O)[C@](C)(C(=O)OC)CC[C@@H]1OC(C)=O (some centres undefined),-103,·,·,
O=C(Nc1cccc(F)c1)N1CC(=O)N2[C@@H](CO)[C@@H](c3ccc(C#Cc4cccnc4)cc3)[C@@H]2C1,-41,·,·,
O=c1c2cn(Cc3ccc(F)cc3)c3ccc(F)cc3c-2nn1Cc1ccc(F)cc1,-45,·,·,
CC(C)NC(=O)Nc1ccc2c(c1)C(=O)N([C@@H](C)CO)C[C@@H](C)[C@H](CN(C)Cc1ccc(C(=O)O)cc1)OCCCC[C@H](C)O2,-77,·,·,
CN1C2C=C3C(C#N)=C(N)C(C#N)(C#N)C(c4ccc(Br)cc4)C3C1CC2 (centres undefined),-42,·,·,
Cc1ccc(-c2ccc(/C=N/NC(=O)Cc3nnc(N)s3)o2)cc1Cl,-43,·,·,
CN(C)/C=N/c1nc2nccc(-c3ccccn3)n2n1,-47,·,·,
Cc1nn2c(NCCCN3CCOCC3)c3c(nc2c1-c1ccccc1)CCC3,67*,426,53,G6PC hep suppr=i
COc1ccc(-c2nc3c(C)cc(Br)cn3c2Cc2ccc(C)cc2)cc1OC,?,131,99,G6PC hep suppr=215
O=C(CC1CC1)N[C@H]1CC[C@@H](CCNS(=O)(=O)c2ccc(Cl)cc2)O[C@@H]1CO,-67,·,·,
CCOCCCNC(=O)C1CCN(C(=O)Nc2ccc(C)cc2)CC1,-45,·,·,
O=C(CC(C(=O)O)c1c[nH]c2ccccc12)c1ccccc1 (centres undefined),-81,·,·,
Cc1noc(C)c1S(=O)(=O)Nc1ccc2c(c1)C(=O)N([C@H](C)CO)C[C@@H](C)[C@@H](CN(C)S(=O)(=O)c1cccs1)OCCCC[C@H](C)O2,-51,·,·,
C[C@@H]1CN([C@H](C)CO)C(=O)CCCn2cc(nn2)CO[C@@H]1CN(C)C(=O)Nc1cccc2ccccc12,-50,·,·,
CCCc1cc2c(cc1N(C)S(=O)(=O)c1ccccc1)OCO2,?,152,117,G6PC hep suppr=18
CC(C)NC(=O)N(C)C[C@H]1OCc2cnnn2CCCC(=O)N([C@@H](C)CO)C[C@H]1C,-42,·,·,
CC(=O)NC(c1cccc(F)c1)c1nc(-c2cccc(C(C)C)c2)cs1 (centres undefined),-100,·,·,
O=C(O)COc1ccc(/C=C2/SC(=S)N(Cc3ccccc3)C2=O)cc1,-72,·,·,
CN(c1cc2c(c3c1ccn3C)C1CCC2C1)C1CCCCC1 (centres undefined),-78,·,·,
